Compound activity (PubChem BioAssay)
Most compounds without a hit are left out; they make up all but 3.7% or so of the library.
OX1R antag-1 = antagonists of human orexin 1 receptor (OX1R); AID 485270; OX1R-expressing cells, FRET antagonist read-out; hit rate 1.8% among 330,000; inhibition, % at 6.6 µM; O43613; in the data active means inhibition mostly above about 38%, no sharp cut-off; inactive means mostly below about 40%
OX1R antag-2 = antagonists of human orexin 1 receptor; O43613; CHO/OX1R cells, Fluo-8 calcium fluorescence, orexin A; inhibition, % at 5 µM; hit rate 0.43% among 330,000;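 active means inhibition above its plate's threshold, mean inhibition of all tested compounds on the plate plus 3 SD, cut at about 37% in these data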
EP2 antag = blocks the human prostaglandin E2 receptor EP2 | C6 glioma cells expressing human EP2, cAMP TR-FRET; cells stimulated with saturating PGE2 | AID 1422 | hit rate 0.52% among 260,000 | P43116 | inhibition, % at 25 µM;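 active means percent inhibition above 40 after rounding to a whole number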;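 further: rat C6 glioma host cells with rolipram phosphodiesterase inhibitor present; the protocol text gives 20 µM as final concentration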
CHO parental Ca = signal in parental CHO cells, OX1R antagonist counter-screen. inhibition, % at 5.6 µM. AID 463079. hit rate 0.63% among 330,000. parental CHO-K1, ATP-induced calcium, Fluo-8 fluorescence;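 active means inhibition above that plate's mean sample inhibition plus 3 SD, cut at about 26% in these data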
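material = parental CHO cells | also added = ATP as calcium-mobilizing challenge | dosing = single point at 5.6 µM | detection = intracellular calcium via Fluo-8 no-wash fluorescent dye | read-out = % inhibition | benchmarks = low control ATP plus DMSO, high control DMSO only | repeats = one well per compound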
GPR7 antagonist = human neuropeptides B/W receptor 1 antagonism. GPR7-expressing cells, fluorescence antagonist assay. AID 1861. hit rate 1.1% among 290,000. inhibition, % at 4.4 µM. P48145; in the data active means inhibition above about 16%, passing the limit was not always enough;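 further: cells stimulated with the agonist NPW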
Target sequence (P48145 whole entry, looked up): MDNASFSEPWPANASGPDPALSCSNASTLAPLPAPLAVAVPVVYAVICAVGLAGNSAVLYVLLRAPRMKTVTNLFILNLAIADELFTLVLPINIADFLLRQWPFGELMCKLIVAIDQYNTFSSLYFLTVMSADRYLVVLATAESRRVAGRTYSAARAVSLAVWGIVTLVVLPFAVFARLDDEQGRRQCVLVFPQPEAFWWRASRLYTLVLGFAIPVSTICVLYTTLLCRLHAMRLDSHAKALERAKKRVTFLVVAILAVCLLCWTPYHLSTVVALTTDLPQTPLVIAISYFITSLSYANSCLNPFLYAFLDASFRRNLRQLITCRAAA
EP2 mod = EP2 receptor (human) modulation | P43116 | EP2-expressing cells, cAMP HTRF FRET, PGE2 co-stimulation | induction, % at 25 µM | hit rate 0.83% among 260,000 | AID 940;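 active means compounds whose cAMP rise, as percent of the full-agonist control response, exceeds 60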;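 further: rat C6 glioma line stably carrying human EP2 under a CMV promoter; the protocol text gives 20 µM as final concentration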
OX1R HTRF conf = OX1R (human) antagonism, HTRF confirmed; shares compounds with OX1R antag-1; OX1R-expressing cells, HTRF antagonist assay; inhibition, % at 6.6 µM; hit rate 49% among 1,800; in the data active means inhibition above about 55%;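 further: CHO cells expressing OX1R stimulated with orexin A at about EC80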
CHO-K1 HTRF cnt = counter-screen: parental CHO-K1 HTRF response; parental CHO-K1 cells, HTRF counterscreen; shares compounds with OX1R antag-1; hit rate 48% among 1,800; inhibition, % at 6.6 µM; AID 493232; in the data active means inhibition above about 17%
A number is an active result.

What do the screens show for `CN(C)C(=O)CNc1n[nH]c(=S)[nH]c1=O`?
OX1R antag-1: inactive; OX1R antag-2: inactive; EP2 antag: inactive; CHO parental Ca: inactive; GPR7 antagonist: inactive; EP2 mod: inactive

What do the screens show for `Cc1ccc(Sc2c(C#N)c(-c3ccccc3)nn2C)cc1`?
OX1R antag-1: inactive; OX1R antag-2: inactive; EP2 antag: inactive; CHO parental Ca: inactive; GPR7 antagonist: inactive; EP2 mod: inactive

What do the screens show for `CC(C)C(=O)N1CCN(c2ccc(NC(=O)c3ccc([N+](=O)[O-])o3)cc2)CC1`?
OX1R antag-1: 46.0; OX1R antag-2: inactive; EP2 antag: inactive; CHO parental Ca: inactive; GPR7 antagonist: inactive; EP2 mod: inactive

Results for COc1ccccc1NC(=O)c1nn(-c2cccc(C(F)(F)F)c2)ccc1=O ?
OX1R antag-1: 82; OX1R antag-2: inactive; EP2 antag: inactive; CHO parental Ca: inactive; GPR7 antagonist: inactive; EP2 mod: inactive; OX1R HTRF conf: 66; CHO-K1 HTRF cnt: inactive

Results for Cc1ccc(C(=O)Nn2cnnc2)cc1[N+](=O)[O-] ?
OX1R antag-1: inactive; OX1R antag-2: inactive; EP2 antag: inactive; CHO parental Ca: inactive; GPR7 antagonist: inactive

How did CSc1cccc(NC(=O)/C=C/c2cccc(Cl)c2)c1 do in these assays?
OX1R antag-1: 77.9; OX1R antag-2: inactive; EP2 antag: inactive; CHO parental Ca: inactive; GPR7 antagonist: inactive; EP2 mod: inactive; OX1R HTRF conf: 70.7; CHO-K1 HTRF cnt: inactive

Results for CCCNC(=O)c1nc(C)n(-c2ccc([N+](=O)[O-])cc2)n1 ?
OX1R antag-1: 137.3; OX1R antag-2: inactive; EP2 antag: inactive; CHO parental Ca: inactive; GPR7 antagonist: inactive; EP2 mod: inactive; OX1R HTRF conf: 71.0; CHO-K1 HTRF cnt: 51.9

Results for CC(=O)NCCc1ccc(S(=O)(=O)Nc2ccc(NC(=O)c3ccc(F)cc3)cc2)cc1 ?
OX1R antag-1: inactive; OX1R antag-2: inactive; CHO parental Ca: inactive; GPR7 antagonist: inactive

How did Cn1cnnc1SCc1ccc(C(=O)N=Nc2c(O)n(C)c3ccccc23)cc1 do in these assays?
OX1R antag-1: 138.8; OX1R antag-2: inactive; EP2 antag: inactive; CHO parental Ca: inactive; GPR7 antagonist: inactive; EP2 mod: inactive; OX1R HTRF conf: inactive; CHO-K1 HTRF cnt: 61.6

What do the screens show for `O=S(=O)(c1cccs1)N1CCN(c2ccc(F)cc2)CC1`?
OX1R antag-1: inactive; OX1R antag-2: inactive; CHO parental Ca: inactive; GPR7 antagonist: inactive

How did O=C(NCCc1ccccc1)C1(c2ccccc2)CCCC1 do in these assays?
OX1R antag-1: inactive; OX1R antag-2: inactive; CHO parental Ca: inactive; GPR7 antagonist: inactive

Results for COc1ccc(S(=O)(=O)Nc2ccc(F)cc2)cc1N(C)S(=O)(=O)c1ccc(Cl)cc1 ?
OX1R antag-1: inactive; OX1R antag-2: inactive; EP2 antag: inactive; CHO parental Ca: inactive; GPR7 antagonist: inactive; EP2 mod: inactive

Results for CCOc1ccc2oc(-c3ccccc3)c(C(=O)N(C)C)c2c1 ?
OX1R antag-1: inactive; OX1R antag-2: inactive; EP2 antag: inactive; CHO parental Ca: inactive; GPR7 antagonist: inactive; EP2 mod: inactive

How did O=C(NC1CC1)c1ccc(-c2nc3ccccc3s2)s1 do in these assays?
OX1R antag-1: 113.1; OX1R antag-2: inactive; EP2 antag: inactive; CHO parental Ca: inactive; GPR7 antagonist: inactive; EP2 mod: inactive; OX1R HTRF conf: 83.7; CHO-K1 HTRF cnt: inactive

How did NS(=O)(=O)c1ccc(CCNC(=O)CN2C(=O)NC(c3ccccc3)(c3ccccc3)C2=O)cc1 do in these assays?
OX1R antag-1: inactive; OX1R antag-2: inactive; CHO parental Ca: inactive

How did CCCN1CCN(c2nc(-c3cccs3)nc3ccccc23)CC1 do in these assays?
OX1R antag-1: inactive; OX1R antag-2: inactive; EP2 antag: inactive; CHO parental Ca: inactive; GPR7 antagonist: inactive; EP2 mod: inactive

Results for O=C(CCC(=O)Nc1ccc(F)cc1)N/N=C/c1ccc(O)cc1 ?
OX1R antag-1: inactive; OX1R antag-2: inactive; CHO parental Ca: inactive; GPR7 antagonist: inactive
